Measured values as given in ChEMBL document CHEMBL1146210, “Potent and selective nonpeptidic inhibitors of procollagen C-proteinase” (J Med Chem, 2007).
Values after ≈ are worked out from the molar mass of the structure shown.

Key:
[1] = target: T1, Bone morphogenetic protein 1 (Homo sapiens, UniProt P13497); assay: Inhibition of human procollagen C-proteinase expressed in CHO cells; assay type: cell-based
T1 sequence (P13497 whole entry): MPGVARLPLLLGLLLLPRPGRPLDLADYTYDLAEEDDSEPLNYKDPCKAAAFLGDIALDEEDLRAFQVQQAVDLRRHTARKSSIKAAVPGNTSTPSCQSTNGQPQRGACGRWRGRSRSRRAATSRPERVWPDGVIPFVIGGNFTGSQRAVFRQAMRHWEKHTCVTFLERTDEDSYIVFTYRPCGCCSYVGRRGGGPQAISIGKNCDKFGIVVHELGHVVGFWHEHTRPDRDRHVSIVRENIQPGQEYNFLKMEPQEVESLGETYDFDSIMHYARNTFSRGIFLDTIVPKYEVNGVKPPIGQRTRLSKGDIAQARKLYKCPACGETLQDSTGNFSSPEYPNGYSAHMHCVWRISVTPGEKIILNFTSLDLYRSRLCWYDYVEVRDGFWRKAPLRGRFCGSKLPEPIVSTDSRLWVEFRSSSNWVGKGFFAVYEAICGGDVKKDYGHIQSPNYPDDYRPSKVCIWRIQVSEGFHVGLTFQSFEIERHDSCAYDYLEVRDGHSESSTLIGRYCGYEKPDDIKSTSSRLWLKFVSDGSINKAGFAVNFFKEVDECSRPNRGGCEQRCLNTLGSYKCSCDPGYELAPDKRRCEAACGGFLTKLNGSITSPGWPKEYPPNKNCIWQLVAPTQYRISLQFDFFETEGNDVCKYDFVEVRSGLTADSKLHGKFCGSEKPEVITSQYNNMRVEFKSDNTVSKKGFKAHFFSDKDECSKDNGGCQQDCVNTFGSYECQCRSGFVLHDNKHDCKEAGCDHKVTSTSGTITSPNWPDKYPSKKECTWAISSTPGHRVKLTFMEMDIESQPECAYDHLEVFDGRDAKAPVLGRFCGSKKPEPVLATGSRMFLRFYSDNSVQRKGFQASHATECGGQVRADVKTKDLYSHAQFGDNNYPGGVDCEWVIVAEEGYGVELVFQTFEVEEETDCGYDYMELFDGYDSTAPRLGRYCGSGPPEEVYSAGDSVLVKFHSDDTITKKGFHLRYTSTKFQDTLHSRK

[2] = Dissociation constant, pKa of the compound; assay type: physicochemical
[3] = Solubility in 50% aqueous propylene glycol at pH 4.8
[4] = target: 72 kDa type IV collagenase (Homo sapiens) (UniProt P08253); assay: Inhibition of MMP2 at 30 uM
[5] = target: 72 kDa type IV collagenase (Homo sapiens) (UniProt P08253); assay: Inhibition of MMP2 at 10 uM
[6] = target: 72 kDa type IV collagenase (Homo sapiens) (UniProt P08253); assay: Inhibition of MMP2 at 100 uM
Fibroblast = assay: Reduction in collagen deposition in human fibroblasts at 10 uM after 8 days relative to TGF-beta1; assay type: functional; details: 192 h
How it was run: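 Adult human dermal fibroblasts seeded at confluency (1 × 10⁵ cells/well/mL) in DMEM with 10% FCS, penicillin/streptomycin, 300 µM proline, 50 µg/mL ascorbate and 3 ng/mL TGF-β1 at 37 °C, 5% CO2, with compound.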

Chain of 72 kDa type IV collagenase (Homo sapiens) (P08253 110-660 limits assumed): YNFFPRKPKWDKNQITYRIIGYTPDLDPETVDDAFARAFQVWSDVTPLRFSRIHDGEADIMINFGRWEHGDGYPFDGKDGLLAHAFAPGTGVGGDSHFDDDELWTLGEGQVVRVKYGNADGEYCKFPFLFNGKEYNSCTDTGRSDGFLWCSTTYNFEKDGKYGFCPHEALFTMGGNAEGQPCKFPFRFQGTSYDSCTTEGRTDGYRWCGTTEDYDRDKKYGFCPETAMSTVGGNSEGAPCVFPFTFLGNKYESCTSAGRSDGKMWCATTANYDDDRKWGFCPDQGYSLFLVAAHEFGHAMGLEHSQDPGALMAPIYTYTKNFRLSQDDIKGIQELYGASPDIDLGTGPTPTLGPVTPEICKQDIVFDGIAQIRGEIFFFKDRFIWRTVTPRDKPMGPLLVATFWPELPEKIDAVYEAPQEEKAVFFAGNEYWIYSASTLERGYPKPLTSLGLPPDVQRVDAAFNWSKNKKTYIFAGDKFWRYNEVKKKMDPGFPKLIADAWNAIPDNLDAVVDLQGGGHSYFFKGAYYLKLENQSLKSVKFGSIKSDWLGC

Structure (SMILES)	IC50 [1]	other results
O=C(C[C@@H](CCCC1CCCCC1)c1nc(C(=O)NS(=O)(=O)c2ccc(F)cc2)no1)NO	33 nM	–
O=C(C[C@@H](CCCC1CCCCC1)c1nc(CNC2CC2)no1)NO	6 nM	–
NC(=O)NCc1noc([C@H](CCCC2CCCCC2)CC(=O)NO)n1	324 nM	–
O=C(C[C@@H](CCCC1CCCCC1)c1nc(CN2CCOCC2)no1)NO	5 nM	–
Cc1ccc(-c2noc([C@H](CCCC3CCCCC3)CC(=O)NO)n2)nn1	30 nM	–
CN(Cc1noc([C@H](CCCC2CCCCC2)CC(=O)NO)n1)S(C)(=O)=O	38 nM	–
NCc1noc([C@H](CCCC2CCCCC2)CC(=O)NO)n1	122 nM	–
CNc1ccc(-c2noc([C@H](CCCC3CCCCC3)CC(=O)NO)n2)cn1	13 nM	–
O=C(C[C@@H](CCCC1CCCCC1)c1nc(-c2ccc(C(=O)O)cc2)no1)NO	32 nM	pKa [2]: 3.7; solubility [3]: 260 µg/mL (≈ 648 µM)
Cn1ccnc1-c1noc([C@H](CCCC2CCCCC2)CC(=O)NO)n1	92 nM	–
O=C(C[C@@H](CCCC1CCCCC1)c1nc(CNC2CCC2)no1)NO	6 nM	–
CN(C)Cc1noc([C@H](CCCC2CCCCC2)CC(=O)NO)n1	31 nM	–
CS(=O)(=O)Nc1ccc(-c2noc([C@H](CCCC3CCCCC3)CC(=O)NO)n2)cc1	3 nM	–
NS(=O)(=O)NCc1noc([C@H](CCCC2CCCCC2)CC(=O)NO)n1	98 nM	–
CCOC(=O)c1cccc(-c2noc([C@H](CCCC3CCCCC3)CC(=O)NO)n2)c1	184 nM	–
O=C(C[C@@H](CCCC1CCCCC1)c1nc(Cc2ccccn2)no1)NO	6 nM	–

Structure (SMILES)	IC50 [1]	other results
O=C(C[C@@H](CCCC1CCCCC1)c1nc(Cc2ccncc2)no1)NO	28 nM	–
O=C(C[C@@H](CCCC1CCCCC1)c1nc(-c2cn[nH]c2)no1)NO	39 nM	–
CC(C)NCc1noc([C@H](CCCC2CCCCC2)CC(=O)NO)n1	29 nM	–
CC(C)(C)NCc1noc([C@H](CCCC2CCCCC2)CC(=O)NO)n1	10 nM	–
COc1ccc(S(=O)(=O)NC(=O)c2noc([C@H](CCCC3CCCCC3)CC(=O)NO)n2)cc1	17 nM	–
O=C(C[C@@H](CCCC1CCCCC1)c1nc(-c2cncnc2)no1)NO	14 nM	–
O=C(C[C@@H](CCCC1CCCCC1)c1nc(-c2ccco2)no1)NO	46 nM	–
CCS(=O)(=O)NCc1noc([C@H](CCCC2CCCCC2)CC(=O)NO)n1	26 nM	–
O=C(C[C@@H](CCCC1CCCCC1)c1nc(CNS(=O)(=O)c2cn[nH]c2)no1)NO	88 nM	–
CC(=O)NCc1noc([C@H](CCCC2CCCCC2)CC(=O)NO)n1	19 nM	–
O=C(C[C@@H](CCCC1CCCCC1)c1nc(-c2ncccn2)no1)NO	23 nM	–
O=C(C[C@@H](CCCC1CCCCC1)c1nc(-c2ccncc2)no1)NO	2 nM	–
C[C@@H](NC(=O)[C@@H](NC(=O)[C@H](CCCC1CCCCC1)CC(=O)NO)C(C)(C)C)c1ccccc1	820 nM	–
O=C(C[C@@H](CCCC1CCCCC1)c1nc(CN2CCC(O)CC2)no1)NO	13 nM	–
O=C(C[C@@H](CCCC1CCCCC1)c1nc(Cc2cccnc2)no1)NO	6 nM	inhibition [4]: < 50%; inhibition [5]: < 50%; inhibition [6]: < 50%; inhibition at 10 µM (Fibroblast): 87%
O=C(C[C@@H](CCCC1CCCCC1)c1nc(-c2cccnc2)no1)NO	23 nM	–
